Test results from ChEMBL document CHEMBL3813637, “Synthesis and Antiproliferative and Metabolic Evaluations of Novel Securinine Derivatives” (ACS Med Chem Lett, 2016).

Test system: Plasma
Experiment: Metabolic stability in mouse plasma at 5 uM after 2 hrs by ZQ-LC-MS analysis
Type: ADME, cell-free
Settings: not given
Method in brief: (§1)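 Compounds were incubated in rat, mouse and human plasma for 120 min at 37 °C. The result is reported as the percentage of parent compound remaining.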

Structure (SMILES) | Stability
CN(C)c1ccc(C#CC2=C[C@@H]3C[C@@]4(OC(=O)C=C24)[C@H]2CCCCN32)cc1 | Unstable
CN(C)c1ccc(C2=C[C@@H]3C[C@@]4(OC(=O)C=C24)[C@H]2CCCCN32)cc1 | Stable
COc1ccc(C#CC2=C[C@@H]3C[C@@]4(OC(=O)C=C24)[C@H]2CCCCN32)cc1 | Unstable
O=C1C=C2C(C#Cc3ccccc3)=C[C@@H]3C[C@@]2(O1)[C@H]1CCCCN31 | Unstable
O=C1C=C2C=C[C@@H]3C[C@@]2(O1)[C@H]1CCCCN31 [SECURININE] | Stable

Test system: not listed separately
Experiment: Antiproliferative activity against human HCT116 cells assessed as reduction in cell viability at 1 uM after 72 hrs by ATPlite assay
Type: functional
Settings: HCT-116, 72 h, read-out: GI
Method in brief: (§2)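 HCT-116 human colon cancer cells exposed to compound for 72 h at 20, 10 or 1 μM. Growth inhibition is expressed as percentage relative to nontreated cells.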

Structure (SMILES) | inhibition of growth at 1 µM
CN(C)c1ccc(C#CC2=C[C@@H]3C[C@@]4(OC(=O)C=C24)[C@H]2CCCCN32)cc1 | 99.7%
CN(C)c1ccc(C2=C[C@@H]3C[C@@]4(OC(=O)C=C24)[C@H]2CCCCN32)cc1 | -1.4%
O=C1C=C2C(C#CCCCCl)=C[C@@H]3C[C@@]2(O1)[C@H]1CCCCN31 | 6.1%
COc1ccc(C#CC2=C[C@@H]3C[C@@]4(OC(=O)C=C24)[C@H]2CCCCN32)cc1 | 98.3%
O=C1C=C2C(C#Cc3ccccc3)=C[C@@H]3C[C@@]2(O1)[C@H]1CCCCN31 | 91.9%
O=C1C=C2C=C[C@@H]3C[C@@]2(O1)[C@H]1CCCCN31 [SECURININE] | 7.6%

Test system: A549
Experiment: Antiproliferative activity against human A549 cells assessed as reduction in cell viability after 72 hrs by ATPlite assay
Type: functional, cell-based
Settings: A549, 72 h
Method in brief: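 IC50 values were determined on a panel of four human cancer lines (HCT-116, A-549, HL-60, A-375), with camptothecin and etoposide as reference compounds.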

Structure (SMILES) | IC50
CN(C)c1ccc(C#CC2=C[C@@H]3C[C@@]4(OC(=O)C=C24)[C@H]2CCCCN32)cc1 | 600 nM
COc1ccc(C#CC2=C[C@@H]3C[C@@]4(OC(=O)C=C24)[C@H]2CCCCN32)cc1 | 290 nM
O=C1C=C2C=C[C@@H]3C[C@@]2(O1)[C@H]1CCCCN31 [SECURININE] | > 10000 nM

Test system: not listed separately
Experiment: Antiproliferative activity against human HCT116 cells assessed as reduction in cell viability after 72 hrs by ATPlite assay
Type: functional, cell-based
Settings: HCT-116, 72 h
Method in brief: (§3)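 IC50 determined in human cancer cell lines (HCT-116, A-375 melanoma, HL-60, A-549). Camptothecin and etoposide served as reference compounds.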

Structure (SMILES) | IC50
CN(C)c1ccc(C#CC2=C[C@@H]3C[C@@]4(OC(=O)C=C24)[C@H]2CCCCN32)cc1 | 420 nM
COc1ccc(C#CC2=C[C@@H]3C[C@@]4(OC(=O)C=C24)[C@H]2CCCCN32)cc1 | 340 nM
O=C1C=C2C=C[C@@H]3C[C@@]2(O1)[C@H]1CCCCN31 [SECURININE] | > 10000 nM

Test system: not listed separately
Experiment: Metabolic stability in mouse liver microsomes at 2 uM after 1 hr by ZQ-LC-MS analysis
Type: ADME
Settings: not given

Structure (SMILES) | Stability
CN(C)c1ccc(C#CC2=C[C@@H]3C[C@@]4(OC(=O)C=C24)[C@H]2CCCCN32)cc1 | Unstable
CN(C)c1ccc(C2=C[C@@H]3C[C@@]4(OC(=O)C=C24)[C@H]2CCCCN32)cc1 | Unstable
O=C1C=C2C(C#CCCCCl)=C[C@@H]3C[C@@]2(O1)[C@H]1CCCCN31 | Unstable
O=C1C=C2C(C#Cc3ccccc3)=C[C@@H]3C[C@@]2(O1)[C@H]1CCCCN31 | Unstable
O=C1C=C2C=C[C@@H]3C[C@@]2(O1)[C@H]1CCCCN31 [SECURININE] | Unstable

Test system: Liver microsome
Experiment: Metabolic stability in human liver microsomes at 2 uM after 1 hr by ZQ-LC-MS analysis
Type: ADME
Settings: not given

Structure (SMILES) | Stability
CN(C)c1ccc(C#CC2=C[C@@H]3C[C@@]4(OC(=O)C=C24)[C@H]2CCCCN32)cc1 | Unstable
CN(C)c1ccc(C2=C[C@@H]3C[C@@]4(OC(=O)C=C24)[C@H]2CCCCN32)cc1 | Unstable
O=C1C=C2C(C#CCCCCl)=C[C@@H]3C[C@@]2(O1)[C@H]1CCCCN31 | Unstable
O=C1C=C2C(C#Cc3ccccc3)=C[C@@H]3C[C@@]2(O1)[C@H]1CCCCN31 | Unstable
O=C1C=C2C=C[C@@H]3C[C@@]2(O1)[C@H]1CCCCN31 [SECURININE] | Stable

Test system: Plasma
Experiment: Metabolic stability in rat plasma at 5 uM after 2 hrs by ZQ-LC-MS analysis
Type: ADME, cell-free
Settings: not given
Method in brief: as §1

Structure (SMILES) | Stability
CN(C)c1ccc(C#CC2=C[C@@H]3C[C@@]4(OC(=O)C=C24)[C@H]2CCCCN32)cc1 | Unstable
CN(C)c1ccc(C2=C[C@@H]3C[C@@]4(OC(=O)C=C24)[C@H]2CCCCN32)cc1 | Stable
COc1ccc(C#CC2=C[C@@H]3C[C@@]4(OC(=O)C=C24)[C@H]2CCCCN32)cc1 | Unstable
O=C1C=C2C(C#Cc3ccccc3)=C[C@@H]3C[C@@]2(O1)[C@H]1CCCCN31 | Unstable
O=C1C=C2C=C[C@@H]3C[C@@]2(O1)[C@H]1CCCCN31 [SECURININE] | Stable

Test system: Plasma
Experiment: Metabolic stability in human plasma at 5 uM after 2 hrs by ZQ-LC-MS analysis
Type: ADME, cell-free
Settings: not given
Method in brief: as §1

Structure (SMILES) | Stability
CN(C)c1ccc(C#CC2=C[C@@H]3C[C@@]4(OC(=O)C=C24)[C@H]2CCCCN32)cc1 | Unstable
CN(C)c1ccc(C2=C[C@@H]3C[C@@]4(OC(=O)C=C24)[C@H]2CCCCN32)cc1 | Stable
COc1ccc(C#CC2=C[C@@H]3C[C@@]4(OC(=O)C=C24)[C@H]2CCCCN32)cc1 | Unstable
O=C1C=C2C(C#Cc3ccccc3)=C[C@@H]3C[C@@]2(O1)[C@H]1CCCCN31 | Unstable
O=C1C=C2C=C[C@@H]3C[C@@]2(O1)[C@H]1CCCCN31 [SECURININE] | Stable

Test system: Liver microsome
Experiment: Metabolic stability in rat liver microsomes at 2 uM after 1 hr by ZQ-LC-MS analysis
Type: ADME
Settings: not given

Structure (SMILES) | Stability
CN(C)c1ccc(C#CC2=C[C@@H]3C[C@@]4(OC(=O)C=C24)[C@H]2CCCCN32)cc1 | Unstable
CN(C)c1ccc(C2=C[C@@H]3C[C@@]4(OC(=O)C=C24)[C@H]2CCCCN32)cc1 | Unstable
O=C1C=C2C(C#CCCCCl)=C[C@@H]3C[C@@]2(O1)[C@H]1CCCCN31 | Unstable
O=C1C=C2C(C#Cc3ccccc3)=C[C@@H]3C[C@@]2(O1)[C@H]1CCCCN31 | Unstable
O=C1C=C2C=C[C@@H]3C[C@@]2(O1)[C@H]1CCCCN31 [SECURININE] | Unstable

Test system: not listed separately
Experiment: Antiproliferative activity against human HCT116 cells assessed as reduction in cell viability at 20 uM after 72 hrs by ATPlite assay
Type: functional
Settings: HCT-116, 72 h, read-out: GI
Method in brief: as §2

Structure (SMILES) | inhibition of growth at 20 µM
CN(C)c1ccc(C#CC2=C[C@@H]3C[C@@]4(OC(=O)C=C24)[C@H]2CCCCN32)cc1 | 100%
CN(C)c1ccc(C2=C[C@@H]3C[C@@]4(OC(=O)C=C24)[C@H]2CCCCN32)cc1 | 19.3%
O=C1C=C2C(C#CCCCCl)=C[C@@H]3C[C@@]2(O1)[C@H]1CCCCN31 | 99.2%
COc1ccc(C#CC2=C[C@@H]3C[C@@]4(OC(=O)C=C24)[C@H]2CCCCN32)cc1 | 100%
O=C1C=C2C(C#Cc3ccccc3)=C[C@@H]3C[C@@]2(O1)[C@H]1CCCCN31 | 100%
O=C1C=C2C=C[C@@H]3C[C@@]2(O1)[C@H]1CCCCN31 [SECURININE] | 90.7%

Test system: not listed separately
Experiment: Antiproliferative activity against human HCT116 cells assessed as reduction in cell viability at 10 uM after 72 hrs by ATPlite assay
Type: functional
Settings: HCT-116, 72 h, read-out: GI
Method in brief: as §2

Structure (SMILES) | inhibition of growth at 10 µM
CN(C)c1ccc(C#CC2=C[C@@H]3C[C@@]4(OC(=O)C=C24)[C@H]2CCCCN32)cc1 | 100%
CN(C)c1ccc(C2=C[C@@H]3C[C@@]4(OC(=O)C=C24)[C@H]2CCCCN32)cc1 | 5.6%
O=C1C=C2C(C#CCCCCl)=C[C@@H]3C[C@@]2(O1)[C@H]1CCCCN31 | 97.8%
COc1ccc(C#CC2=C[C@@H]3C[C@@]4(OC(=O)C=C24)[C@H]2CCCCN32)cc1 | 100%
O=C1C=C2C(C#Cc3ccccc3)=C[C@@H]3C[C@@]2(O1)[C@H]1CCCCN31 | 100%
O=C1C=C2C=C[C@@H]3C[C@@]2(O1)[C@H]1CCCCN31 [SECURININE] | 50.6%

Test system: A-375
Experiment: Antiproliferative activity against human A375 cells assessed as reduction in cell viability after 72 hrs by ATPlite assay
Type: functional, cell-based
Settings: A-375, 72 h
Method in brief: as §3

Structure (SMILES) | IC50
CN(C)c1ccc(C#CC2=C[C@@H]3C[C@@]4(OC(=O)C=C24)[C@H]2CCCCN32)cc1 | 170 nM
COc1ccc(C#CC2=C[C@@H]3C[C@@]4(OC(=O)C=C24)[C@H]2CCCCN32)cc1 | 60 nM

Test system: not listed separately
Experiment: Antiproliferative activity against human HL60 cells assessed as reduction in cell viability after 72 hrs by ATPlite assay
Type: functional, cell-based
Settings: HL-60, 72 h
Method in brief: as §3

Structure (SMILES) | IC50
CN(C)c1ccc(C#CC2=C[C@@H]3C[C@@]4(OC(=O)C=C24)[C@H]2CCCCN32)cc1 | 420 nM
COc1ccc(C#CC2=C[C@@H]3C[C@@]4(OC(=O)C=C24)[C@H]2CCCCN32)cc1 | 660 nM
O=C1C=C2C=C[C@@H]3C[C@@]2(O1)[C@H]1CCCCN31 [SECURININE] | > 10000 nM
